From ChEMBL document CHEMBL1125645, “Specific bradycardic agents. 2. Heteroaromatic modifications in the side chain of specific bradycardic benzazepinones: chemistry, pharmacology, and structure-activity relationships” (1991)

Legend:
Rattus norvegicus [1] = assay: Bradycardic activity was evaluated in an anesthetized rat model as percent heart rate(beats/min) reduction 5 min after iv injection of 5 mg/kg; type: functional
How it was run: (§1)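 Male Chbb:THOM rats, 200-250 g, anesthetized with pentobarbital sodium 50 mg/kg ip, with the trachea cannulated and artificial respiration given. Heart rate was recorded continuously by an ECG-triggered beat-to-beat tachograph before and at 5 and 20 min after a single iv injection of 5 mg/kg. Values are % change from pre-dose, reported ± SEM.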

Rattus norvegicus [2] = organism: Rattus norvegicus; assay: Delta HR ratio measured as the ratio of delta HR(20 min)/delta HR (5 min); type: functional
How it was run: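 Duration-of-action index: the % heart-rate reduction at 20 min divided by that at 5 min after 5 mg/kg iv. Rats were male Chbb:THOM, pentobarbital-anesthetized and ventilated, with heart rate taken from an ECG-triggered tachograph.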

Rattus norvegicus [3] = assay: Hypotensive activity was evaluated in an anesthetized rat model as percent mean aortic blood pressure(mm hg) reduction 5 min after iv injection of 5 mg/kg; type: functional, Artery
How it was run: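 In pentobarbital-anesthetized (50 mg/kg ip), artificially ventilated male Chbb:THOM rats (200-250 g), mean aortic pressure was measured through a carotid artery cannula connected to an electromechanical transducer. Readings were taken before and 5 min after 5 mg/kg iv. Values are % change from baseline, ± SEM.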

Rattus norvegicus [4] = organism: Rattus norvegicus; assay: Ratio of heart rate reduction to mean arterial blood pressure reduction; type: functional
How it was run: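 Selectivity parameter S: the % heart-rate reduction divided by the % mean arterial pressure reduction, both read 5 min after 5 mg/kg iv in anesthetized, ventilated male Chbb:THOM rats. Heart rate came from an ECG-triggered tachograph and pressure from a carotid cannula.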

Rattus norvegicus [5] = assay: Bradycardic activity was evaluated in an anesthetized rat model as percent heart rate(beats/min) reduction 20 min after iv injection of 5 mg/kg; type: functional; how it was run: as §1

In the case of `COc1cc2c(cc1OC)CC(=O)N(CCCN(C)CCc1ccco1)CC2`, the “Delta HR” value (Rattus norvegicus [1]) is reported as -12%, the Ratio (Rattus norvegicus [2]) is reported as 0.92 and the “Delta MAP” value (Rattus norvegicus [3]) is reported as -52%. For the same compound, the Selectivity (Rattus norvegicus [4]) was 0.23 and the “Delta HR” value (Rattus norvegicus [5]) was -11%.
With `COc1cc2c(cc1OC)CC(=O)N(CCCN(C)CCc1c[nH]c3ccc(O)cc13)CC2` the “Delta HR” value (Rattus norvegicus [1]) was -49%, the Ratio (Rattus norvegicus [2]) was 0.49 and the “Delta MAP” value (Rattus norvegicus [3]) was -27%. For the same compound, the Selectivity (Rattus norvegicus [4]) was 1.8 and the “Delta HR” value (Rattus norvegicus [5]) was -24%.
For `COc1cc2c(cc1OC)CC(=O)N(CCCN(C)CCc1cccnc1)CC2`, the “Delta HR” value (Rattus norvegicus [1]) was -12%, the Ratio (Rattus norvegicus [2]) was 1.5 and the “Delta MAP” value (Rattus norvegicus [3]) was -11%. The Selectivity (Rattus norvegicus [4]) was 1.1 and the “Delta HR” value (Rattus norvegicus [5]) was -18%.
For `COc1cc2c(cc1OC)CC(=O)N(CCCN(C)CCc1csc3cc(OC)c(OC)cc13)CC2`, the “Delta HR” value (Rattus norvegicus [1]) was -24%, the Ratio (Rattus norvegicus [2]) was 0.71 and the “Delta MAP” value (Rattus norvegicus [3]) was -17%. The Selectivity (Rattus norvegicus [4]) was 1.4 and the “Delta HR” value (Rattus norvegicus [5]) was -17%.
In the case of `COc1cc2c(cc1OC)CC(=O)N(CCCN(C)CCc1csc3cccc(OC)c13)CC2`, the “Delta HR” value (Rattus norvegicus [1]) is reported as -34%, the Ratio (Rattus norvegicus [2]) is reported as 0.72 and the “Delta MAP” value (Rattus norvegicus [3]) is reported as -21%. For the same compound, the Selectivity (Rattus norvegicus [4]) was 1.6 and the “Delta HR” value (Rattus norvegicus [5]) was -24%.
`COc1cc2c(cc1OC)CC(=O)N(CCCN(C)CCc1c[nH]c3ccccc13)CC2` was tested, and the “Delta HR” value (Rattus norvegicus [1]) was -50%, the Ratio (Rattus norvegicus [2]) was 0.73 and the “Delta MAP” value (Rattus norvegicus [3]) was -23%. The Selectivity (Rattus norvegicus [4]) was 2.2 and the “Delta HR” value (Rattus norvegicus [5]) was -36%.
For `COc1cc2c(cc1OC)CC(=O)N(CCCN(C)CCc1c[nH]c3ccc(OCc4ccccc4)cc13)CC2`, the “Delta HR” value (Rattus norvegicus [1]) was -49%, the Ratio (Rattus norvegicus [2]) was 0.93 and the “Delta MAP” value (Rattus norvegicus [3]) was -45%. For the same compound, the Selectivity (Rattus norvegicus [4]) was 1.1 and the “Delta HR” value (Rattus norvegicus [5]) was -46%.
With `COc1cc2c(cc1OC)CC(=O)N(CCCN(C)CCc1coc3cccc(OC)c13)CC2` the “Delta HR” value (Rattus norvegicus [1]) was -31%, the Ratio (Rattus norvegicus [2]) was 0.45 and the “Delta MAP” value (Rattus norvegicus [3]) was -8%. For the same compound, the Selectivity (Rattus norvegicus [4]) was 3.9 and the “Delta HR” value (Rattus norvegicus [5]) was -14%.
For `COc1cc2c(cc1OC)CC(=O)N(CCCN(C)CCc1coc3ccccc13)CC2`, the “Delta HR” value (Rattus norvegicus [1]) was -54%, the Ratio (Rattus norvegicus [2]) was 0.72 and the “Delta MAP” value (Rattus norvegicus [3]) was -39%. The Selectivity (Rattus norvegicus [4]) was 1.4 and the “Delta HR” value (Rattus norvegicus [5]) was -39%.
With `COc1cc2c(cc1OC)CC(=O)N(CCCN(C)CCc1csc3ccccc13)CC2` the “Delta HR” value (Rattus norvegicus [1]) was -66%, the Ratio (Rattus norvegicus [2]) was 0.78 and the “Delta MAP” value (Rattus norvegicus [3]) was -55%. For the same compound, the Selectivity (Rattus norvegicus [4]) was 1.2 and the “Delta HR” value (Rattus norvegicus [5]) was -51%.
In the case of `COc1cc2c(cc1OC)CC(=O)N(CCCN(C)CCCCc1cccs1)CC2`, the “Delta HR” value (Rattus norvegicus [1]) is reported as -61%, the Ratio (Rattus norvegicus [2]) is reported as 0.39 and the “Delta MAP” value (Rattus norvegicus [3]) is reported as -2%. The Selectivity (Rattus norvegicus [4]) was 2.3 and the “Delta HR” value (Rattus norvegicus [5]) was -24%.
In the case of `COc1ccc2c(CCN(C)CCCN3CCc4cc(OC)c(OC)cc4CC3=O)coc2c1`, the “Delta HR” value (Rattus norvegicus [1]) is reported as -59%, the Ratio (Rattus norvegicus [2]) is reported as 0.58 and the “Delta MAP” value (Rattus norvegicus [3]) is reported as -35%. The Selectivity (Rattus norvegicus [4]) was 1.7 and the “Delta HR” value (Rattus norvegicus [5]) was -34%.
With `COc1cc2c(cc1OC)CC(=O)N(CCCN(C)CCc1cn(C)c3ccccc13)CC2` the “Delta HR” value (Rattus norvegicus [1]) was -50%, the Ratio (Rattus norvegicus [2]) was 0.74 and the “Delta MAP” value (Rattus norvegicus [3]) was -22%. For the same compound, the Selectivity (Rattus norvegicus [4]) was 2.3 and the “Delta HR” value (Rattus norvegicus [5]) was -37%.
`COc1cc2c(cc1OC)CC(=O)N(CCCN(C)CCc1csc3c1CCCC3)CC2` was tested, and the “Delta HR” value (Rattus norvegicus [1]) was -69%, the Ratio (Rattus norvegicus [2]) was 0.8 and the “Delta MAP” value (Rattus norvegicus [3]) was -43%. For the same compound, the Selectivity (Rattus norvegicus [4]) was 1.6 and the “Delta HR” value (Rattus norvegicus [5]) was -55%.
`COc1ccc(CCN(C)CCCN2CCc3cc(OC)c(OC)cc3CC2=O)cc1OC` [ZATEBRADINE] was tested, and the “Delta HR” value (Rattus norvegicus [1]) was -56%, the Ratio (Rattus norvegicus [2]) was 0.83 and the “Delta MAP” value (Rattus norvegicus [3]) was -21%. For the same compound, the Selectivity (Rattus norvegicus [4]) was 2.6 and the “Delta HR” value (Rattus norvegicus [5]) was -46%.
`COc1cc2c(cc1OC)CC(=O)N(CCCN(C)CCc1cc(C)sc1C)CC2` was tested, and the “Delta HR” value (Rattus norvegicus [1]) was -61%, the Ratio (Rattus norvegicus [2]) was 0.65 and the “Delta MAP” value (Rattus norvegicus [3]) was -36%. For the same compound, the Selectivity (Rattus norvegicus [4]) was 1.7 and the “Delta HR” value (Rattus norvegicus [5]) was -40%.
With `COc1cc2c(cc1OC)CC(=O)N(CCCN(C)CCCCCCc1cccs1)CC2` the “Delta HR” value (Rattus norvegicus [1]) was -53%, the Ratio (Rattus norvegicus [2]) was 0.4 and the “Delta MAP” value (Rattus norvegicus [3]) was -26%. The Selectivity (Rattus norvegicus [4]) was 2 and the “Delta HR” value (Rattus norvegicus [5]) was -21%.
`COc1cc2c(cc1OC)CC(=O)N(CCCN(C)CCc1csc3ccc(Br)cc13)CC2` was tested, and the “Delta HR” value (Rattus norvegicus [1]) was -50%, the Ratio (Rattus norvegicus [2]) was 0.34 and the “Delta MAP” value (Rattus norvegicus [3]) was -41%. For the same compound, the Selectivity (Rattus norvegicus [4]) was 1.2 and the “Delta HR” value (Rattus norvegicus [5]) was -17%.
For `COc1cc2c(cc1OC)CC(=O)N(CCCN(C)CCc1c[nH]c3ccc(Br)cc13)CC2`, the “Delta HR” value (Rattus norvegicus [1]) was -33%, the Ratio (Rattus norvegicus [2]) was 0.82 and the “Delta MAP” value (Rattus norvegicus [3]) was -34%. For the same compound, the Selectivity (Rattus norvegicus [4]) was 0.98 and the “Delta HR” value (Rattus norvegicus [5]) was -27%.
For `COc1cc2c(cc1OC)CC(=O)N(CCCN(C)CCCc1c[nH]c3ccccc13)CC2`, the “Delta HR” value (Rattus norvegicus [1]) was -62%, the Ratio (Rattus norvegicus [2]) was 0.76 and the “Delta MAP” value (Rattus norvegicus [3]) was -34%. The Selectivity (Rattus norvegicus [4]) was 1.8 and the “Delta HR” value (Rattus norvegicus [5]) was -47%.
With `COc1cc2c(cc1OC)CC(=O)N(CCCN(C)CCc1csc3cc(O)ccc13)CC2` the “Delta HR” value (Rattus norvegicus [1]) was -50%, the Ratio (Rattus norvegicus [2]) was 0.74 and the “Delta MAP” value (Rattus norvegicus [3]) was -29%. The Selectivity (Rattus norvegicus [4]) was 1.7 and the “Delta HR” value (Rattus norvegicus [5]) was -37%.
In the case of `COc1ccc2[nH]cc(CCN(C)CCCN3CCc4cc(OC)c(OC)cc4CC3=O)c2c1`, the “Delta HR” value (Rattus norvegicus [1]) is reported as -32%, the Ratio (Rattus norvegicus [2]) is reported as 0.92 and the “Delta MAP” value (Rattus norvegicus [3]) is reported as -18%. For the same compound, the Selectivity (Rattus norvegicus [4]) was 1.8 and the “Delta HR” value (Rattus norvegicus [5]) was -29%.
With `COc1cc2c(cc1OC)CC(=O)N(CCCN(C)CCCc1ccco1)CC2` the “Delta HR” value (Rattus norvegicus [1]) was -19%, the Ratio (Rattus norvegicus [2]) was 0.95 and the “Delta MAP” value (Rattus norvegicus [3]) was -61%. The Selectivity (Rattus norvegicus [4]) was 0.31 and the “Delta HR” value (Rattus norvegicus [5]) was -18%.
With `COc1cc2c(cc1OC)CC(=O)N(CCCN(C)Cc1csc3ccccc13)CC2` the “Delta HR” value (Rattus norvegicus [1]) was -18%, the Ratio (Rattus norvegicus [2]) was 0.4 and the “Delta MAP” value (Rattus norvegicus [3]) was -27%. For the same compound, the Selectivity (Rattus norvegicus [4]) was 0.66 and the “Delta HR” value (Rattus norvegicus [5]) was -7%.
With `COc1cc2c(cc1OC)CC(=O)N(CCCN(C)CCc1csc3cc(OS(C)(=O)=O)ccc13)CC2` the “Delta HR” value (Rattus norvegicus [1]) was -50%, the Ratio (Rattus norvegicus [2]) was 0.8 and the “Delta MAP” value (Rattus norvegicus [3]) was -21%. For the same compound, the Selectivity (Rattus norvegicus [4]) was 2.4 and the “Delta HR” value (Rattus norvegicus [5]) was -40%.
With `COc1cc2c(cc1OC)CC(=O)N(CCCN(C)CCc1cccs1)CC2` the “Delta HR” value (Rattus norvegicus [1]) was -28%, the Ratio (Rattus norvegicus [2]) was 0.56 and the “Delta MAP” value (Rattus norvegicus [3]) was -34%. For the same compound, the Selectivity (Rattus norvegicus [4]) was 0.82 and the “Delta HR” value (Rattus norvegicus [5]) was -16%.
With `COc1cc2c(cc1OC)CC(=O)N(CCCN(C)CCCCCc1cccs1)CC2` the “Delta HR” value (Rattus norvegicus [1]) was -68%, the Ratio (Rattus norvegicus [2]) was 0.53 and the “Delta MAP” value (Rattus norvegicus [3]) was -15%. The Selectivity (Rattus norvegicus [4]) was 4.4 and the “Delta HR” value (Rattus norvegicus [5]) was -36%.
For `COc1cc2c(cc1OC)CC(=O)N(CCCN(C)CCc1csc3ccc(C)cc13)CC2`, the “Delta HR” value (Rattus norvegicus [1]) was -51%, the Ratio (Rattus norvegicus [2]) was 0.75 and the “Delta MAP” value (Rattus norvegicus [3]) was -36%. The Selectivity (Rattus norvegicus [4]) was 1.4 and the “Delta HR” value (Rattus norvegicus [5]) was -38%.
For `COc1cc2c(cc1OC)CC(=O)N(CCCN(C)CCCc1csc3ccccc13)CC2`, the “Delta HR” value (Rattus norvegicus [1]) was -65%, the Ratio (Rattus norvegicus [2]) was 0.69 and the “Delta MAP” value (Rattus norvegicus [3]) was -46%. The Selectivity (Rattus norvegicus [4]) was 1.4 and the “Delta HR” value (Rattus norvegicus [5]) was -45%.
With `COc1cc2c(cc1OC)CC(=O)N(CCCN(C)CCCc1cccs1)CC2` the “Delta HR” value (Rattus norvegicus [1]) was -40%, the Ratio (Rattus norvegicus [2]) was 0.48 and the “Delta MAP” value (Rattus norvegicus [3]) was -20%. For the same compound, the Selectivity (Rattus norvegicus [4]) was 2 and the “Delta HR” value (Rattus norvegicus [5]) was -19%.
`COc1cc2c(cc1OC)CC(=O)N(CCCN(C)CCc1cc3ccccc3o1)CC2` was tested, and the “Delta HR” value (Rattus norvegicus [1]) was -67%, the Ratio (Rattus norvegicus [2]) was 0.67 and the “Delta MAP” value (Rattus norvegicus [3]) was -39%. The Selectivity (Rattus norvegicus [4]) was 1.7 and the “Delta HR” value (Rattus norvegicus [5]) was -45%.
For `COc1cc2c(cc1OC)CC(=O)N(CCCN(C)CCc1cccn1C)CC2`, the “Delta HR” value (Rattus norvegicus [1]) was -30%, the Ratio (Rattus norvegicus [2]) was 0.59 and the “Delta MAP” value (Rattus norvegicus [3]) was -18%. The Selectivity (Rattus norvegicus [4]) was 1.7 and the “Delta HR” value (Rattus norvegicus [5]) was -18%.
